“Also recorded” adds a separate entry of the source. Like-named read-outs stand apart in the source and are kept apart here.
Assays:
[1] = target: Recombinant BTK (Homo sapiens, UniProt Q06187); experiment: In vitro biochemical kinase assay
[2] = system: RAMOS; experiment: MTS cytotoxicity assay, 72 h, RAMOS; type: cell-based, human
Procedure, shortened: (§1)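 Human lines were kept at 37 °C, 5% CO2 in recommended medium plus 10% FCS, penicillin–streptomycin, 2 mM glutamine, 1 mM bicarbonate, 1 mM pyruvate and 20 mM HEPES, and were mycoplasma-tested biweekly. Cells were exposed to test compound for 72 h on a robotic screening platform, then read by MTS. DMSO-treated cells were the negative control. IC50 came from dose–response curves, mean of ≥6 replicates.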

[3] = system: BJ; experiment: MTS cytotoxicity assay, 72 h, BJ fibroblasts; type: cell-based, human
Procedure, shortened: as §1

[4] = system: MRC-5; experiment: MTS cytotoxicity assay, 72 h, MRC-5 fibroblasts; type: cell-based, human; conditions: read-out: IC50 MRC-5
Procedure, shortened: as §1

[5] = system: A549; experiment: MTS cytotoxicity assay, 72 h, A549; type: cell-based, human; conditions: read-out: IC50 A549
Procedure, shortened: as §1

[6] = system: K562; experiment: MTS cytotoxicity assay, 72 h, K562; type: cell-based, human; conditions: read-out: IC50 K562
Procedure, shortened: as §1

[7] = system: Jurkat; experiment: MTS cytotoxicity assay, 72 h, Jurkat; type: cell-based, human
Procedure, shortened: as §1

[8] = system: U2OS; experiment: MTS cytotoxicity assay, 72 h, U2OS; type: cell-based, human
Procedure, shortened: as §1

[9] = system: HCT116; experiment: MTS cytotoxicity assay, 72 h, HCT116; type: cell-based, human; conditions: read-out: IC50 HCT116
Procedure, shortened: as §1

[10] = system: HCT116-p53; experiment: MTS cytotoxicity assay, 72 h, HCT116-p53; type: cell-based, human
Procedure, shortened: as §1

[11] = system: CCRF-CEM; experiment: MTS cytotoxicity assay, 72 h, CCRF-CEM; type: cell-based, human
Procedure, shortened: as §1

[12] = system: malignant T-cell lines; conditions: cited from earlier work
[13] = MTS cytotoxicity assay, statements over groups of cell lines of the panel; type: cell-based, human; conditions: human
Procedure, shortened: as §1

[14] = system: panel of human cell lines; experiment: as above; type: cell-based; conditions: stated together in the text; for IC50 / cytotoxicity in fibroblast cells: non-cancerous fibroblasts (BJ, MRC-5)
Procedure, shortened: as §1

[15] = system: p-ITK (Tyr551/Tyr511); experiment: Western blot of ITK phosphorylation in PHA-stimulated Jurkat cells; type: cell-based, human
Procedure, shortened: (§2)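 Jurkat cells at 0.5 × 10^6 per mL were stimulated with PHA 5 µg per mL in RPMI/10% FCS for 15 min, then given test compound at 10, 2.25 or 0.62 µM for 24 h. Controls were 0.1% DMSO and unstimulated cells. RIPA lysates (30 µg) were run on 10% SDS-PAGE and probed for p-ITK/BTK (Tyr551/Tyr511), ITK, p-ERK1/2 (Thr202/Tyr204), ERK1/2 and GAPDH using fluorescent secondaries. Phospho/total ratios were normalised to GAPDH.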

[16] = system: p-ERK1/2 (Thr202/Tyr204); experiment: Western blot of ERK1/2 phosphorylation in PHA-stimulated Jurkat cells; type: cell-based, human
Procedure, shortened: as §2

[17] = target: T1, Recombinant ITK (Homo sapiens, UniProt Q08881); experiment: In vitro biochemical kinase assay
T1 sequence (Q08881 1-620): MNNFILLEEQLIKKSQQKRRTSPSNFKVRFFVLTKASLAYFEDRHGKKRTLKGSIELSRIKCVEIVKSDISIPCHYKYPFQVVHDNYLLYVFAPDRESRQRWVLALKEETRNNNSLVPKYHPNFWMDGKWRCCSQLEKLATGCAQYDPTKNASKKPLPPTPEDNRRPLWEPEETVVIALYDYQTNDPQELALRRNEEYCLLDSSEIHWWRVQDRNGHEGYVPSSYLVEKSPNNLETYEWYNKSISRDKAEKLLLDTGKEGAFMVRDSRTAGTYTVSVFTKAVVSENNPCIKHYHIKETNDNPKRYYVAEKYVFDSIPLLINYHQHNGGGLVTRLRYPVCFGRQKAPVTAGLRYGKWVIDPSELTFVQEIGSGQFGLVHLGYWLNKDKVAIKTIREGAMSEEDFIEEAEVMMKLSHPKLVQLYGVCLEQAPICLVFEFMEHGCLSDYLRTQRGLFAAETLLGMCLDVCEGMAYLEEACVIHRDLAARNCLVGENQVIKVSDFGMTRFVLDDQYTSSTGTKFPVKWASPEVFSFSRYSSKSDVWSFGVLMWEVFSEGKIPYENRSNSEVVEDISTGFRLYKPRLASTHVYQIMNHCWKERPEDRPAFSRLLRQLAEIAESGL

[18] = ITK/BTK null, MTS, 72 h, mean of ≥6 replicates
[19] = BJ and MRC-5 non-cancerous fibroblast cell lines
[20] = Homo sapiens, Ramos, read-out: IC50 RAMOS
[21] = Homo sapiens, BJ, read-out: IC50 BJ
[22] = Homo sapiens, Jurkat, read-out: IC50 Jurkat
[23] = Homo sapiens, U2OS, read-out: IC50 U2OS
[24] = Homo sapiens, read-out: IC50 HCT116-p53
[25] = Homo sapiens, CCRF-CEM, read-out: IC50 CCRF-CEM

Sequence of Recombinant BTK (Q06187 whole entry): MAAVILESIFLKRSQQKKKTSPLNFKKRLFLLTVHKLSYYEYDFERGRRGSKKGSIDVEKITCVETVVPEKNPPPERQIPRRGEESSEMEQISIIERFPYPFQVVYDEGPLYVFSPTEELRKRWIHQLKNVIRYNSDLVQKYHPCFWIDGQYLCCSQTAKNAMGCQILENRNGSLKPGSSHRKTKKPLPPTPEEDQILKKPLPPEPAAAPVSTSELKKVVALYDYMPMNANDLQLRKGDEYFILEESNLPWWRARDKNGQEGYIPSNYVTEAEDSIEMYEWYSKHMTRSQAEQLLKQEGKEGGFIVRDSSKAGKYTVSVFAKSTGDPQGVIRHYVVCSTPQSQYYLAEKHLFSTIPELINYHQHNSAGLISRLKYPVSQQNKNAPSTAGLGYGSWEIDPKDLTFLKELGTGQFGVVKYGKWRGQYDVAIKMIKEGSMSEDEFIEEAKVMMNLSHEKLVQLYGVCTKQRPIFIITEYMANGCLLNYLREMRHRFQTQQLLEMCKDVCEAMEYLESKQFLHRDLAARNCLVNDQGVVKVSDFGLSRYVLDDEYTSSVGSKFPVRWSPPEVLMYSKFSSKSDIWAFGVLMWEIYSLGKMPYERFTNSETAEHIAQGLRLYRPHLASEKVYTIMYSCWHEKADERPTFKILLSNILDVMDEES

Compound | IC50 / cytotoxicity in fibroblast cells [14] | IC50 [2, 20] [µM] | IC50 [3, 21] [µM] | IC50 ([4]; Homo sapiens, MRC5, 72 h) [µM] | IC50 ([5]; Homo sapiens, A549, 72 h) [µM] | IC50 ([6]; Homo sapiens, K562, 72 h) [µM] | IC50 [7, 22] [µM] | IC50 [8, 23] [µM] | IC50 ([9]; Homo sapiens, HCT-116, 72 h) [µM] | IC50 [10, 24] [µM] | IC50 [11, 25] [µM] | also measured
1-(6-(3,5-difluorophenyl)-3-oxo-2,3-dihydropyridazin-4-yl)-N-(furan-2-ylmethyl)azetidine-3-carboxamide [Compound 22] | – | – | – | – | – | – | – | – | – | – | – | BTK inhibition (in words) ([1]; ADP-Glo, 0–10 µM range): partial BTK inhibition; also recorded: partial activity against BTK; maximal inhibition of BTK ([1]; at 10 µM): ≤ 50%; IC50 ([1]; read-out: IC50 BTK activity, ADP-Glo, 0–10 µM range): > 10 µM; IC50 ([2]; read-out: IC50 RAMOS, BTK positive, MTS, mean of ≥6 replicates): 22.3 µM; IC50 ([3]; read-out: IC50 BJ, Non-cancer fibroblasts, MTS, mean of ≥6 replicates): > 50 µM; IC50 ([4]; Non-cancer fibroblasts, MTS, 72 h, mean of ≥6 replicates): > 50 µM; IC50 [5, 18]: > 50 µM; IC50 ([6]; BTK positive, MTS, 72 h, mean of ≥6 replicates): 21.4 µM; IC50 ([7]; read-out: IC50 Jurkat, ITK positive, MTS, mean of ≥6 replicates): 11.2 µM; IC50 ([8]; read-out: IC50 U2OS, ITK/BTK null, MTS, mean of ≥6 replicates): 36.2 µM; IC50 [9, 18]: 40.3 µM; IC50 ([10]; read-out: IC50 HCT116-p53, ITK/BTK null, MTS, mean of ≥6 replicates): 41.2 µM; IC50 ([11]; read-out: IC50 CCRF-CEM, ITK positive, MTS, mean of ≥6 replicates): 18.5 µM
COc1cc(C)c(Sc2cnc(NC(=O)c3ccc(CNC(C)C(C)(C)C)cc3)s2)cc1C(=O)N1CCN(C(C)=O)CC1 (stereo not drawn) [BMS-509744] | – | – | – | – | – | – | – | – | – | – | – | effect in malignant T-cell lines [12]: induced pro-apoptotic signaling and G2/M cell cycle arrest
O=C(Nc1ccccc1)C1CN(c2cc(-c3cccc(F)c3)n[nH]c2=O)C1 [Compound 9, 1-(6-(3-fluorophenyl)-3-oxo-2,3-dihydropyridazin-4-yl)-N-phenylazetidine-3-carboxamide] | inactive | 9.58 | > 50 | 43.2 | > 50 | > 50 | 37.6 | > 50 | > 50 | > 50 | 19.5 | IC50 at 72 h [13, 19]: > 50 µM; IC50 / cytotoxicity in non-ITK/BTK (ITK-null) cancer lines ([14]; A549, HCT116, HCT116-p53, U2OS): inactive; BTK inhibition (in words) ([1]; ADP-Glo, 0–10 µM range): no measurable BTK inhibition; also recorded: no BTK inhibitory effect was observed; also recorded: absence of BTK activity; total ITK level ([15]; PHA-stimulated Jurkat cells, 10 µM, 24 h): modest reduction; p-ITK (Tyr551/Tyr511) level ([15]; PHA-stimulated Jurkat cells, 10, 2.25, 0.62 µM for 24 h): reduced phosphorylation; also recorded: concentration-dependent decrease; also recorded: concentration-dependent significant reduction; p-ITK/ITK ratio (densitometry) ([15]; all concentrations tested, normalized to GAPDH): significant reduction; p-ERK1/2 (Thr202/Tyr204) level ([16]; PHA-stimulated Jurkat cells, 10 µM (highest concentration), 24 h): reduced phosphorylation; also recorded: significant decrease; p-ERK/ERK ratio (densitometry) ([16]; highest tested concentration, normalized to GAPDH): significant decrease; IC50 [17]: 0.87 µM
O=C(NCC(F)(F)F)C1CN(c2cc(-c3ccc(Cl)cc3)n[nH]c2=O)C1 [Compound 38, 1-(6-(4-chlorophenyl)-3-oxo-2,3-dihydropyridazin-4-yl)-N-(2,2,2-trifluoroethyl)azetidine-3-carboxamide] | No significant cytotoxicity | > 50 | > 50 | > 50 | > 50 | > 50 | 44.9 | > 50 | > 50 | > 50 | 29.9 | –
O=C(NCC(F)(F)F)C1CN(c2cc(-c3ccc(F)cc3F)n[nH]c2=O)C1 [Compound 39, 1-(6-(2,4-difluorophenyl)-3-oxo-2,3-dihydropyridazin-4-yl)-N-(2,2,2-trifluoroethyl)azetidine-3-carboxamide] | No significant cytotoxicity | > 50 | > 50 | > 50 | > 50 | > 50 | > 50 | > 50 | > 50 | > 50 | 26.8 | –
O=C(c1ccc(F)cc1)C1CN(c2cc(-c3ccncc3)n[nH]c2=O)C1 [Compound 52, 4-(3-(4-fluorobenzoyl)azetidin-1-yl)-6-(pyridin-4-yl)pyridazin-3(2H)-one] | – | 13.2 | > 50 | > 50 | > 50 | > 50 | 20.7 | > 50 | > 50 | > 50 | > 50 | IC50 at 72 h ([13]; A549, HCT116, HCT116-p53 and U2OS ITK-null cancer cell lines): > 50 µM; IC50 at 72 h [13, 19]: > 50 µM
C=CC(=O)N1CCC[C@@H](n2nc(-c3ccc(Oc4ccccc4)cc3)c3c(N)ncnc32)C1 [ibrutinib, reference compound] | – | – | – | – | – | – | – | – | – | – | – | inhibition of ITK activity (assay validation) ([17]; ibrutinib 100 µM, vs. DMSO control): significant inhibition
